# Tests used:
# Format in all cases: functional
# [1] = test system: Mythimna separata; assay: Insecticidal activity against Mythimna separata (Oriental armyworm) in wheat leaves assessed as mortality rate at 1 mg/mL at 25 degC measured after 35 days by leaf-dipping method relative to control; conditions: 840 h
# Outline: (§1)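 Leaf-dipping assay on pre-third-instar M. separata larvae. Compounds dissolved in acetone at 1 mg/mL; fresh wheat leaves dipped 3 s, then air-dried. Acetone-treated leaves served as control. 30 larvae per compound in groups of 10 per dish, with treated leaves replenished when consumed. After 48 h, larvae were switched to untreated fresh leaves. Corrected mortality = (T − C) × 100/(1 − C); three replicates.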
# [2] = test system: Mythimna separata; assay: Insecticidal activity against Mythimna separata (Oriental armyworm) in wheat leaves assessed as mortality rate at 1 mg/mL at 25 degC measured after 25 days by leaf-dipping method relative to control; conditions: 600 h; outline: as §1
# [3] = test system: Mythimna separata; assay: Insecticidal activity against Mythimna separata (Oriental armyworm) in wheat leaves assessed as mortality rate at 1 mg/mL at 25 degC measured after 10 days by leaf-dipping method relative to control; conditions: 240 h; outline: as §1
SMILES,mortality at 1000 µg/mL [1] [%],mortality at 1000 µg/mL [2] [%],mortality at 1000 µg/mL [3] [%]
CC1=C2C(=O)O[C@@H](c3ccoc3)[C@]2(C)CC[C@H]1OC(=O)COc1cccc2cccnc12,51.9,37,13.8
COc1cccc2ccc(C(=O)O[C@@H]3CC[C@]4(C)C(=C3C)C(=O)O[C@H]4c3ccoc3)nc12,63,48.1,20.7
CCCCCCCC(=O)OCC1=C2C(=O)O[C@@H](c3ccoc3)[C@]2(C)CCC1,33.3,25.9,6.9
C[C@@]12CCCC(COC(=O)Cc3ccccc3)=C1C(=O)O[C@H]2c1ccoc1,44.4,33.3,27.6
C[C@@]12CCCC(COC(=O)Cc3cccc4ccccc34)=C1C(=O)O[C@H]2c1ccoc1,48.1,33.3,20.7
C[C@@]12CCCC(COC(=O)c3ccccc3)=C1C(=O)O[C@H]2c1ccoc1,29.6,29.6,17.2
Cc1ccc(C(=O)OCC2=C3C(=O)O[C@@H](c4ccoc4)[C@]3(C)CCC2)cc1,29.6,29.6,17.2
C[C@@]12CCCC(COC(=O)c3ccc(F)cc3)=C1C(=O)O[C@H]2c1ccoc1,51.9,40.7,10.3
C[C@@]12CCCC(COC(=O)c3cccc(F)c3)=C1C(=O)O[C@H]2c1ccoc1,55.6,51.9,24.1
C[C@@]12CCCC(COC(=O)c3ccc(Cl)cc3)=C1C(=O)O[C@H]2c1ccoc1,40.7,25.9,6.9
C[C@@]12CCCC(COC(=O)c3cccc(Br)c3)=C1C(=O)O[C@H]2c1ccoc1,33.3,25.9,13.8
C[C@@]12CCCC(COC(=O)c3ccc(Br)cc3)=C1C(=O)O[C@H]2c1ccoc1,33.3,29.6,24.1
C[C@@]12CCCC(COC(=O)c3cccc([N+](=O)[O-])c3)=C1C(=O)O[C@H]2c1ccoc1,44.4,29.6,24.1
C[C@@]12CCCC(COC(=O)c3ccc([N+](=O)[O-])cc3)=C1C(=O)O[C@H]2c1ccoc1,40.7,33.3,13.8
C[C@@]12CCCC(COC(=O)c3ccc(C#N)cc3)=C1C(=O)O[C@H]2c1ccoc1,44.4,25.9,6.9
C[C@@]12CCCC(COC(=O)c3cccnc3)=C1C(=O)O[C@H]2c1ccoc1,51.9,44.4,27.6
C[C@@]12CCCC(COC(=O)c3ccncc3)=C1C(=O)O[C@H]2c1ccoc1,59.3,48.1,24.1
C[C@@]12CCCC(CO)=C1C(=O)O[C@H]2c1ccoc1,40.7,29.6,10.3
CCCCCCCC(=O)O[C@@H]1CC[C@]2(C)C(=C1C)C(=O)O[C@H]2c1ccoc1,48.1,33.3,10.3

SMILES,mortality at 1000 µg/mL [1] [%],mortality at 1000 µg/mL [2] [%],mortality at 1000 µg/mL [3] [%]
CCCCCCCCCCC(=O)O[C@@H]1CC[C@]2(C)C(=C1C)C(=O)O[C@H]2c1ccoc1,48.1,40.7,20.7
CC1=C2C(=O)O[C@@H](c3ccoc3)[C@]2(C)CC[C@H]1OC(=O)Cc1ccccc1,44.4,37,31
CC1=C2C(=O)O[C@@H](c3ccoc3)[C@]2(C)CC[C@H]1OC(=O)Cc1cccc2ccccc12,51.9,29.6,10.3
CC1=C2C(=O)O[C@@H](c3ccoc3)[C@]2(C)CC[C@H]1OC(=O)c1ccccc1,44.4,44.4,41.4
CC1=C2C(=O)O[C@@H](c3ccoc3)[C@]2(C)CC[C@H]1OC(=O)c1ccc(C)cc1,40.7,40.7,24.1
CC1=C2C(=O)O[C@@H](c3ccoc3)[C@]2(C)CC[C@H]1OC(=O)c1ccc(F)cc1,63,51.9,24.1
CC1=C2C(=O)O[C@@H](c3ccoc3)[C@]2(C)CC[C@H]1OC(=O)c1cccc(F)c1,44.4,29.6,24.1
CC1=C2C(=O)O[C@@H](c3ccoc3)[C@]2(C)CC[C@H]1OC(=O)c1ccc(Cl)cc1,40.7,33.3,20.7
CC1=C2C(=O)O[C@@H](c3ccoc3)[C@]2(C)CC[C@H]1OC(=O)c1cccc(Br)c1,44.4,40.7,20.7
CC1=C2C(=O)O[C@@H](c3ccoc3)[C@]2(C)CC[C@H]1OC(=O)c1ccc(Br)cc1,37,25.9,24.1
CC1=C2C(=O)O[C@@H](c3ccoc3)[C@]2(C)CC[C@H]1OC(=O)c1cccc([N+](=O)[O-])c1,48.1,40.7,10.3
CC1=C2C(=O)O[C@@H](c3ccoc3)[C@]2(C)CC[C@H]1OC(=O)c1ccc([N+](=O)[O-])cc1,51.9,40.7,27.6
CC1=C2C(=O)O[C@@H](c3ccoc3)[C@]2(C)CC[C@H]1OC(=O)c1ccc(C#N)cc1,55.6,48.1,20.7
CC1=C2C(=O)O[C@@H](c3ccoc3)[C@]2(C)CC[C@H]1OC(=O)c1cccnc1,55.6,40.7,20.7
CC1=C2C(=O)O[C@@H](c3ccoc3)[C@]2(C)CC[C@H]1OC(=O)c1ccncc1,66.7,48.1,24.1
CC1=C2C(=O)O[C@@H](c3ccoc3)[C@]2(C)CC[C@H]1OC(=O)c1ccco1,51.9,40.7,31
CC1=C2C(=O)O[C@@H](c3ccoc3)[C@]2(C)CC[C@H]1O [4ALPHA-HYDROXYFRAXINELLONE],48.1,37,20.7
CC1=C2C(=O)O[C@@H](c3ccoc3)[C@]2(C)CCC1 [FRAXINELLONE],44.4,33.3,20.7
CC(=O)O[C@@H]1C[C@H](O)[C@@]23CO[C@@H](O)[C@]1(C)[C@@H]2C[C@@H](O)[C@]1(C)[C@@H]3C(=O)[C@H](OC(C)=O)[C@@]2(C)[C@H](c3ccoc3)C[C@H]3O[C@]321 [TOOSENDANIN],48.1,33.3,27.6

# — ChEMBL document CHEMBL3046413, “Synthesis and insecticidal activity of some novel fraxinellone-based esters” (2012)
